Measurements: publication PMC4316201 (Gastroenterology, 2014)

Key:
[1] = tested on: human beings; details: intravenous infusion of native GLP-2, human beings; cited from earlier work
[2] = tested on: healthy men; assay type: in vivo, human beings; details: study A
How it was run: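 Six healthy normoglycemic, normolipidemic men took part in a randomized, single-blind crossover (visits 4 weeks apart). After an overnight fast, liquid mixed-macronutrient formula was infused nasoduodenally for 15 h from 4 AM. A pancreatic clamp (somatostatin, insulin, glucagon, growth hormone) started at 7 AM. At 9 AM came primed constant d3-leucine for 10 h plus s.c. GLP-2 1500 ug or placebo. AUC covered the first 3 h. Multicompartmental modelling gave FCR.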

[3] = tested on: healthy men; assay type: in vivo, human beings; details: study B
How it was run: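 Six healthy men were studied in a randomized, single-blind crossover (visits 4 weeks apart). At 7 am they drank a liquid meal containing 120,000 IU retinyl palmitate, with no food thereafter. At 2 pm (T = 0, 7 h post-meal) they received s.c. GLP-2 1500 mcg or placebo, with blood sampled for 3 h. TRL TG, retinyl palmitate and apoB-48 were measured. Incremental AUC over 0–3 h used the T = 0 concentration as baseline.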

[4] = Plasma total GLP-2 concentration after subcutaneous GLP-2; assay type: in vivo, human beings; details: 1500 μg of GLP-2 subcutaneously
How it was run: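 Plasma total GLP-2 was measured during the study A visits in healthy men (randomized, single-blind crossover, visits 4 weeks apart). After an overnight fast, subjects received nasoduodenal formula feeding under a pancreatic clamp, then a single subcutaneous GLP-2 dose (1500 ug) or placebo at 9 AM. Sampling continued over the kinetic study.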

[5] = tested on: human beings; details: cited from earlier work
[6] = GLP-2 1500 μg s.c. single dose, n = 6, vs placebo P = .03
[7] = GLP-2 1500 μg s.c., n = 6, vs placebo P = .02
[8] = GLP-2 1500 mcg s.c. 7 h after meal, N = 6, vs placebo P = .002

glucagon-like peptide-2 [GLP-2]
effect on postprandial plasma TG and free fatty acid (FFA) concentrations [1]: increase | plasma TG area under the concentration curve in the first 3 hours (AUC0-3) [2, 6]: 3.1 ± 0.4 mmol/L/h | plasma TG peak concentration at 1 hour [2, 6]: 1.23 ± 0.20 mmol/L | TRL apoB-48 AUC0-3 [2, 7]: 19.3 ± 5.0 mg/L/h | TRL apoB-48 peak concentration 1 hour after administration [2, 7]: 9.5 ± 2.6 mg/L | TRL TG peak concentration at 1 hour ([2]; GLP-2 1500 μg s.c., n = 6, vs placebo P = .15): 0.79 ± 0.09 mmol/L | TRL TG AUC0-3 ([2]; GLP-2 1500 μg s.c., n = 6, vs placebo P = .24): 1.9 ± 0.2 mmol/L/h | TRL apoB-100 mean concentration for the 10-hour kinetics study ([2]; GLP-2 1500 μg s.c., n = 6, vs placebo P = .5): 74.8 ± 7.4 mg/L | TRL apoB-100 AUC0-3 ([2]; GLP-2 1500 μg s.c., n = 6, vs placebo P = .95): 216 ± 21.9 mg/L/h | mean plasma glucagon concentration ([2]; GLP-2 1500 μg s.c., pancreatic clamp, vs placebo P = .01): 143.3 ± 14.2 pg/mL | mean plasma glucose concentration ([2]; GLP-2 1500 μg s.c., pancreatic clamp, vs placebo P = .049): 8.7 ± 0.3 mmol/L | plasma FFA concentration, GLP-2 vs placebo ([2]; during kinetic study): no significant difference | plasma insulin concentration, GLP-2 vs placebo ([2]; during kinetic study): no significant difference | plasma glucose concentration, GLP-2 vs placebo [3]: no significant difference | TRL TG iAUC0-3 [3, 8]: 0.28 ± 0.16 mmol/L/h | TRL retinyl palmitate iAUC0-3 [3, 8]: 0.86 ± 0.21 µmol/L/h | chylomicron (Sf > 400) retinyl palmitate peak concentration at 60 minutes ([3]; GLP-2 1500 mcg s.c. 7 h after meal, n = 5, vs placebo P = .003): 0.38 ± 0.06 µmol/L | TRL apoB-48 iAUC0-3 ([3]; GLP-2 1500 mcg s.c. 7 h after meal, n = 6, vs placebo P = .04): 1.45 ± 1.72 mg/L/h | TRL TG peak increment ([3]; GLP-2 1500 mcg s.c. 7 h after meal, vs placebo P = .003): 0.42 ± 0.11 | TRL apoB-48 peak increment ([3]; GLP-2 1500 mcg s.c. 7 h after meal, vs placebo P = .006): 2.1 ± 0.8 | GLP-2 concentration at 4 hours relative to the level at 2 hours [4]: approximately half | plasma total GLP-2 concentration compared with placebo ([4]; 2 and 4 hours after administration): significantly increased

exenatide
effect on chylomicron secretion in human beings [5]: reduces chylomicron secretion

N[C@@H](CC(=O)N1CCn2c(nnc2C(F)(F)F)C1)Cc1cc(F)c(F)cc1F [sitagliptin]
effect on chylomicron production in human beings ([5]; acute): acutely reduces chylomicron production
